According to PMC11193445 (International Journal of Nanomedicine, 2024):

System: MDA-MB-231 cells
Assay: Dox intracellular localization by confocal microscopy
Assay type: cell-based, human
Details: free Dox 7.5 µM, NF-Dox 50 µM (7.5 µM of Dox), 1 h, 37 °C
Procedure, shortened: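 MDA-MB-231 cells were seeded on coverslips at 5×10^4 cells/well and grown 24 h. They were exposed 1 h at 37 °C, washed twice in PBS, fixed 10 min in ice-cold 4% PFA, and mounted in DAPI-containing antifade. Intrinsic Dox fluorescence (RFP channel) and DAPI nuclei were imaged with a 63× oil objective. Images represent three separate experiments.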

SMILES: COc1cccc2c1C(=O)c1c(O)c3c(c(O)c1C2=O)C[C@@](O)(C(=O)CO)C[C@@H]3O[C@H]1C[C@H](N)[C@H](O)[C@H](C)O1 [Dox, Doxorubicin]
- Dox cellular uptake and localization (confocal, red fluorescence): not significant
